Reference: publication PMC6331712 (ChemistryOpen, 2019)
Several values for one entry are separate records, joined by “and”; a condition that tells them apart may be missing. Equal values may be shown once.

Legend:
[1] = Anodic peak potential by cyclic voltammetry; format: physicochemical; conditions: 1.0 mM compound in 100 mM TRIS‐buffer (pH 7.4)
[2] = tested on: TAMH cells; experiment: MTT cell viability assay, TAMH cells; format: cell-based, mouse; conditions: for LD50 / LD25: TAMH cells, MTT; for LD50: 24 h exposure; for LD25: 48 h exposure; for Tox./Act. (toxicity/activity ratio, safety index): average LD25 (48 h, TAMH) divided by average EC50 (KV7.2/3)
How it was run: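 MTT viability read-out in TAMH (transgenic mouse hepatocyte) and HEP-G2 (human hepatoma) cell lines. LD50 was taken after 24 h of exposure. […] LD50 values are means with standard deviations of 4–5 independent determinations. The ratio uses the mean EC50 from a thallium-flux KV7.2/3 assay (30 min exposure, four-parameter logistic fit).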

[3] = target: KV7.2/KV7.3 channel (Homo sapiens, UniProt O43525+O43526); format: cell-based; conditions: for Emax: HEK293; for KV7.2/KV7.3 channel opening activity (in words): thallium flux assay, compared with 1
[4] = tested on: HEP‐G2 cells; experiment: MTT cell viability assay, HEP-G2 cells; format: cell-based, human; conditions: for LD50 / LD25: HEP‐G2 cells, MTT; for LD50: 24 h exposure; for LD25: 48 h exposure; for Tox./Act. (toxicity/activity ratio, safety index): average LD25 (48 h, HEP‐G2) divided by average EC50 (KV7.2/3)
[5] = LogD7.4 determination from HPLC retention times with calibration curve; format: physicochemical; conditions: pH 7.4; for logD 7.4: from HPLC retention factor and calibration curve

Sequence of KV7.2/KV7.3 channel (O43525 whole entry): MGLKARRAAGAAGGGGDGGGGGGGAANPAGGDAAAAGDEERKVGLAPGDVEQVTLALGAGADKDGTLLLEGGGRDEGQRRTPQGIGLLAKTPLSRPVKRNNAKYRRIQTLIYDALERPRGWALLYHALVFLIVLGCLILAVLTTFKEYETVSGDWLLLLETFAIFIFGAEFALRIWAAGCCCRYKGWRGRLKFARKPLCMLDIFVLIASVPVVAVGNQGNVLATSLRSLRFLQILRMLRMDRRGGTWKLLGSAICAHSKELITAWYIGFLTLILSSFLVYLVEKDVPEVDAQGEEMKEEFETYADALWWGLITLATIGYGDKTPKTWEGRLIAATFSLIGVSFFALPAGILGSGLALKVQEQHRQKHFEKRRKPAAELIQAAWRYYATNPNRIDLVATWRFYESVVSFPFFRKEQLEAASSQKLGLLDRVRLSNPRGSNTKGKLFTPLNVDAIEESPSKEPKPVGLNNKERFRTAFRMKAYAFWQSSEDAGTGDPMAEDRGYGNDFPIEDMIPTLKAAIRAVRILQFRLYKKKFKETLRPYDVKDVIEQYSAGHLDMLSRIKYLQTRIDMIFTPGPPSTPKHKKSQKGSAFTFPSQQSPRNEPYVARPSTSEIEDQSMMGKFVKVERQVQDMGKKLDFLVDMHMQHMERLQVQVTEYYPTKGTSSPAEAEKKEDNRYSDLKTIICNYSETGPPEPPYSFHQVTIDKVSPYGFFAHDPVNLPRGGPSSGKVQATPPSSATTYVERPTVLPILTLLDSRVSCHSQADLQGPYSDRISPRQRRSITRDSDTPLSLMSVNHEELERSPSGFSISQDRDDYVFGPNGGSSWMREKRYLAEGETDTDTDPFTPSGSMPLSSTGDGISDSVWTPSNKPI
Sequence of KV7.2/KV7.3 channel (O43526 whole entry): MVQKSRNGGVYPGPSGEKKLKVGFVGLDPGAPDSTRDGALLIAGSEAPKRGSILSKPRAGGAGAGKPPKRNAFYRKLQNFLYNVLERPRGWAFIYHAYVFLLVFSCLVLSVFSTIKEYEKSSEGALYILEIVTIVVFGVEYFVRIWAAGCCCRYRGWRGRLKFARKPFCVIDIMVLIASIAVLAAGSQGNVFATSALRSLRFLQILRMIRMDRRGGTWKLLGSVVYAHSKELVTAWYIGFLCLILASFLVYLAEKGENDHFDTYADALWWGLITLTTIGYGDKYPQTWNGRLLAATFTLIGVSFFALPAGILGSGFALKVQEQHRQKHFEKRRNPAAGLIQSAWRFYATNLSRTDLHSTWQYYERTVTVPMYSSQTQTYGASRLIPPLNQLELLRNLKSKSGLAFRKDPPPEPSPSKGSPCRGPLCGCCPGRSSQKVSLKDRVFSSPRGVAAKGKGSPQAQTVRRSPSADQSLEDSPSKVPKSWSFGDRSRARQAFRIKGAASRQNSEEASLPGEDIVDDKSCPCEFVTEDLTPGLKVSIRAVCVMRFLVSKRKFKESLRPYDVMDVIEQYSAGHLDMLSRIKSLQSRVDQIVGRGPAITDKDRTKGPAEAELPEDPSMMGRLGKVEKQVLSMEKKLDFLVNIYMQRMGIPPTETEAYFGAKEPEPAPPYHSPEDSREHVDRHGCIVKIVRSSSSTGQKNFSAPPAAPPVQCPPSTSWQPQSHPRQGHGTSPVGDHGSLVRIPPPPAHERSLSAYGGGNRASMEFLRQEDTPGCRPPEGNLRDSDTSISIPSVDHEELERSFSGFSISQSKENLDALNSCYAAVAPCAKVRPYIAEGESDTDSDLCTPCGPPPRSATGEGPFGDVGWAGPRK

| Compound | Anodic peak potential E pa [1] | LD50 [2] | LD25 [2] | Tox./Act. (toxicity/activity ratio, safety index) [2] | EC50 [3] | Emax [3] | KV7.2/KV7.3 channel opening activity (in words) [3] | LD50 [4] | LD25 [4] | Tox./Act. (toxicity/activity ratio, safety index) [4] | chromatographic logD [5] | logD 7.4 [5] |
| --- | --- | --- | --- | --- | --- | --- | --- | --- | --- | --- | --- | --- |
| Nc1nc(SCc2ccc(F)cc2)ccc1NC(=O)c1ccc(F)c(F)c1 [9 a, N-{2-A mino-6-[(4-fluorobenzyl)thio]pyridin-3-yl}-3,4-difluorobenzamide] | 442 mV | >30 µM | 13 ± 04 µM | 50 | 260 ± 82 nM | 100 ± 23% | as active as the marketed drug 1 | 8 ± 3 µM | 4 ± 1 µM | 15 | 3.9 | – |
| CCOC(=O)Nc1ccc(SCc2cc(OC)cc(OC)c2)nc1N [9 c, Ethyl-{2-amino-6-[(3 ,5-dimethoxybenzylthio)pyridin-3-yl]}carbamate] | 450 mV | >250 µM | – | – | – | – | – | 134 ± 22 µM | – | – | – | 3.61 |
| CCOC(=O)Nc1ccc([S+]([O-])Cc2ccc(F)cc2)nc1C (centres unmarked) [10 d] | n.o.^[g] | >500 µM | – | – | > 10000 nM | – | – | >500 µM | – | – | 3.02 | – |
| CCOC(=O)Nc1ccc(SCCN2CCCCC2)nc1N [9 f] | 573 mV | >500 µM | – | – | – | – | – | >500 µM | – | – | – | 2.04 |
| Nc1nc([S+]([O-])Cc2ccc(F)cc2)ccc1NC(=O)c1ccc(F)c(F)c1 (centres unmarked) [10 a, N-[2-Amino-6-(4-fluorobenzylsulfinyl)pyridin-3-yl]-3 ,4-difluorobenzamide] | 628 mV | >100 µM | – | – | > 10000 nM | – | – | >125 µM | – | – | 3.24 | – |
| CCOC(=O)Nc1ccc(SC(=O)c2ccc(F)cc2)nc1N [9 e, S-{6-Amino-5-[(ethoxycarbonyl)amino]pyridin-2-yl} 4-fluorobenzothioate] | 573 mV | >125 µM | – | – | > 10000 nM | – | inactive in the tested concentration range | >250 µM | – | – | 3 | – |
| CCOC(=O)Nc1ccc(SCc2ccc(F)cc2)nc1C [9 h, E t hyl [6-(4-fluorobenzylthio)-2-methylpyridin-3-yl]carbamate] | 855 mV | >10 µM | >10 µM | – | 269 ± 31 nM | 129 ± 3% | – | >30 µM | 25 ± 16 µM | 93 | 3.85 | – |
| CCOC(=O)Nc1ccc(SCc2ccccn2)nc1N [9 d, Ethyl-{2-amino-6-[(pyridin-2-ylmethylthio)pyridin-3-yl]}carbamate] | 499 mV | >1000 µM | – | – | – | – | – | 831 ± 149 µM | – | – | – | 2.62 |
| CCOC(=O)Nc1ccc(NCc2ccc(F)cc2)nc1N [Compound 1, Flupirtine, reference compound] | 350 mV | 487 ± 51 µM | 103 ± 47 µM | 112 | 918 ± 99 nM | 100% | – | 547 ± 111 µM | 74 ± 40 µM | 81 | 2.96 | – |
| CCOC(=O)Nc1ccc([S+]([O-])Cc2ccc(-c3ccccc3)cc2)nc1N (centres unmarked) [10 b, E t hyl {6-[(1,1'-biphenyl-4-yl)methylsulfinyl]-2-aminopyridin-3-yl}carbamate] | 654 mV | >63 µM | – | – | > 10000 nM | – | – | >63 µM | – | – | 3.72 | – |
| CNc1nc(SCc2ccccc2)ccc1NC(=O)Cc1cc(F)cc(F)c1 [9 g, N‐[6‐(Benzylthio)‐2‐(methylamino)pyridin‐3‐yl]‐2‐(3,5‐difluorophenyl)acetamide] | 631 mV | >7.5 µM | 6 ± 3 µM and 6 ± 03 µM | 400 | 15 ± 2 nM | 147 ± 9% | markedly more potent and effective | >10 µM | 4 ± 4 µM | 267 | 4.27 | – |
| CCOC(=O)Nc1ccc(SCc2ccc(-c3ccccc3)cc2)nc1N [9 b, Ethyl-{6-[(1,1'-biphenyl-4-yl)methylthio]-2-aminopyridin-3-yl}carbamate] | 452 mV | >63 µM | 14 ± 13 µM | 55 | 253 ± 42 nM | 69 ± 9% | as active as the marketed drug 1 | >250 µM | – | – | 4.34 | – |
